# Assay results of several laboratories.
# Target: Mitogen-activated protein kinase kinase kinase 10 (MAP3K10, Homo sapiens, UniProt Q02779)
Compound,test,setting,remaining binding [%]
O=C(c1ccc(Nc2ncc(Cl)c(-c3ccc(Cl)s3)n2)cc1)N1CCC(N2CCCC2)CC1,"binding, competition with immobilised ligand",1 µM,0
C[C@H]1CCN(c2nccc(-c3cnn4ncccc34)n2)C1,binding,1 µM,100
CNC(=O)[C@@H]1CC[C@@H](n2c(-c3ccc4cnccc4c3)nc3ccc(C(=O)NCc4cccc(C(N)=O)c4)cc32)C1,"binding, competition with immobilised ligand",1 µM,86
CC(=O)N1CCC(c2ccc(C(=O)NC(=N)N)cc2C(F)(F)F)CC1,"cell-free assay, competition with immobilised ligand",1 µM,95
CC1CCCN1c1nccc(-c2cnn3ncccc23)n1 (stereo not drawn),binding,1 µM,100
COc1ncc2cc3ccccc3nc2c1C#N,"cell-free assay, competition with immobilised ligand",5 µM,79
c1cncc(-c2cccc(Nc3nccc(NC4CCCCC4)n3)c2)c1,"binding, competition with immobilised ligand",10 µM,49
Nc1ncc2c(n1)-c1c([nH]c3ccc(C#CC4CC4)cc13)CCCC2,"binding, competition with immobilised ligand",1 µM,91
CN(C)c1ncc(F)c(-c2cnn3ncccc23)n1,binding,1 µM,100
O=C(NCCCN1CCOCC1)c1ccc(Nc2nccc(-c3cc4ccccc4s3)n2)cc1,"binding, competition with immobilised ligand",1 µM,37
CNC(=O)c1ccc(Nc2ncc(C(F)(F)F)c(NCc3nccnc3N(C)S(C)(=O)=O)n2)cc1,"cell-free assay, competition with immobilised ligand",0.1 µM,68
O=C(NCCCN1CCOCC1)c1ccc(Nc2ncc(Cl)c(-c3ccc(Cl)s3)n2)cc1,"binding, competition with immobilised ligand",1 µM,3
COc1cc(-c2cn(C3CCc4ccccc4N(CC(F)(F)F)C3=O)nn2)ccc1-n1ccc(C)n1 (stereo not drawn),"cell-free assay, competition with immobilised ligand",1 µM,96
N[C@@H]1CCN(c2nccc(-c3cnn4ncccc34)n2)C1,binding,1 µM,100
COc1cnc(Nc2cccc(S(N)(=O)=O)c2)nc1N1CCN(c2ccccc2)C(=O)C1,"binding, competition with immobilised ligand",1 µM,79
COc1ccc2c(c1)O[C@H](c1ccc(OC)c(OC)c1)C[C@@H]2NC(=O)C1(c2ccc3c(c2)OC(F)(F)O3)CC1,"cell-free assay, competition with immobilised ligand",1 µM,97
O=C(Nc1c[nH]nc1C(=O)NC1CCNCC1)c1cc(F)cc(F)c1,"binding, competition with immobilised ligand",1 µM,100
Cc1cc(-n2nc(Cc3cc(F)cc(C(F)(F)F)c3)nc2C)ccc1C(N)=O,"cell-free assay, competition with immobilised ligand",1 µM,95
COc1ccnn2ncc(-c3ccnc(N(C)C)n3)c12,binding,1 µM,78
C[C@H](c1ccnc(Nc2nc3ccc(-c4cc(N(C)C)ncn4)cc3[nH]2)c1)N1CCN(C(=O)CC(F)(F)F)CC1,"cell-free assay, competition with immobilised ligand",0.1 µM,100
CN(C)c1nccc(-c2cnc3ncccn23)n1,binding,1 µM,72
